Hits are enriched below; roughly 2.3% of the tested compounds scored in any of these assays.
bovine MsrA act = activates bovine MsrA enzyme | purified bovine MsrA, absorbance read-out | activation, % at 10.6 µM | 360,000 compounds, 0.3% hits | AID 602163; in the data active means activation above about 7.5%;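 further: 0% = vehicle and 100% = reference activator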
MC4R antagonist = antagonists of human melanocortin 4 receptor (MC4R). P32245. MC4R-expressing cells, MTII-stimulated cAMP, LANCE TR-FRET. inhibition, % at 6.5 µM. 360,000 compounds, 0.48% hits. AID 540295;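 active means inhibition above its plate's cutoff, the mean of tested wells on that plate plus 3 SD, cut at about 29% in these data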;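 further: 0% = Melanotan II alone and 100% = Melanotan II plus saturating MCL0020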
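Assay system: U2OS cells stably expressing human melanocortin 4 receptor (MC4R) / Dosing: 6.5 µM / Timing: compound 30 min, challenge 1 h, detection 1 h / Measured by: Eu-cAMP/anti-cAMP TR-FRET, emission 671 nm / Replicates: singlicate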
MC4R ag barr = agonists of human melanocortin 4 receptor (MC4R) beta-arrestin. P32245. U2OS MC4R beta-arrestin complementation, luminescence; percent of melanotan II response, DMSO zero. activation, % at 8.9 µM. 360,000 compounds, 0.98% hits. AID 540308;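 active means activation above a per-plate cutoff, the mean activation of sample wells on that plate plus 3 SD, cut at about 8% in these data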
MsrA inh = bovine MsrA inhibition; purified bovine MsrA, absorbance read-out; inhibition, % at 15.5 µM; 360,000 compounds, 0.75% hits; AID 651718; in the data active means inhibition above about 4.5%;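 further: 0% = vehicle wells with enzyme and 100% = reference inhibitor wells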
MC4R barr ag = human MC4R beta-arrestin agonism confirmation; shares compounds with MC4R ag barr; U2OS MC4R beta-arrestin recruitment, luminescence; scaled DMSO 0%, Melanotan II 100%; activation, % at 8.9 µM; 2,400 compounds, 31% hits; AID 602192;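 active means mean activation across replicates above the hit cutoff set in the earlier primary screen, cut at about 8% in these data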
MOR DOR agonist = activates mu-delta opioid heterodimer, MC4R agonist counter-screen; 2,400 compounds, 5.8% hits; activation, % at 9.2 µM; AID 602194; U2OS PathHunter beta-arrestin, beta-gal luminescence; percent of deltorphin B response, DMSO zero; shares compounds with MC4R ag barr;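 active means mean activation across replicates exceeds the hit threshold derived in the earlier primary screen, cut at about 18% in these data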;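 further: 100% = deltorphin B at 0.9 µM final and 0% = DMSO alone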
Target sequence (P35372 whole entry, looked up): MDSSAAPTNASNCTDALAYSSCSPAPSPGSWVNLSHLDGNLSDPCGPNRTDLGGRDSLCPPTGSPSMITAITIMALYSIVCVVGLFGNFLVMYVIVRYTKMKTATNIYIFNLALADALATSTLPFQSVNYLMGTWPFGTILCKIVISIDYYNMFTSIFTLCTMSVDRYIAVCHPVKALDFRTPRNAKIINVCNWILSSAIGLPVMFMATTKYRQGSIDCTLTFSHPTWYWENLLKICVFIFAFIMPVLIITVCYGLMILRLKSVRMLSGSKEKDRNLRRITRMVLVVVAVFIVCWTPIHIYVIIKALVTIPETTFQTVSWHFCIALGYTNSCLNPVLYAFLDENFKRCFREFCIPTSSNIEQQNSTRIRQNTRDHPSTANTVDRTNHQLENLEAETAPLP
Target sequence (P41143 whole entry, looked up): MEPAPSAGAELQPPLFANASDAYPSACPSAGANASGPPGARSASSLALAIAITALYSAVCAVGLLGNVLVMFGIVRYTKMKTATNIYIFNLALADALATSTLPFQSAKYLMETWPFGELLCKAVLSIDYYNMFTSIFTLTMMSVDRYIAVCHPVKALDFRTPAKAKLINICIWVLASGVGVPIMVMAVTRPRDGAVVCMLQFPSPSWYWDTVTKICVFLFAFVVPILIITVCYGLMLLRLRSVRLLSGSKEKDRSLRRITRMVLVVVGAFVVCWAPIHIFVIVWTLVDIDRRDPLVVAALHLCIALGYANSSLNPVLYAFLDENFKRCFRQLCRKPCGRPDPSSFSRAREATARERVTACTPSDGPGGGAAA
* = called active by the depositor; / = no result shown.

SMILES | bovine MsrA act | MC4R antagonist | MC4R ag barr | MsrA inh | MC4R barr ag | MOR DOR agonist
CCn1c(SCC(=O)Nc2ccc(NC(=O)c3cccs3)cc2)nnc1-c1cccnc1 | -3 | 6 | 1 | 0 | / | /
COc1ccc(-c2nsc(SCC(=O)Nc3ccc4c(c3)OCO4)n2)cc1 | 0 | 12 | 12* | 0 | 3 | 6
NC(=O)c1c(NC(=O)c2ccccc2)sc2c1CCN(Cc1ccccc1)C2 | 1 | 11 | 12* | 0 | 2 | 7
C[C@H](CO)N1C[C@H](C)[C@@H](CN(C)C(=O)Nc2ccccc2)Oc2ccc(NC(=O)C3CC3)cc2C1=O | -3 | 9 | -1 | 0 | / | /
NC(=O)c1c(NC(=O)Cn2nc(C(=O)O)c3ccccc3c2=O)sc2c1CCCC2 | -1 | 2 | 10* | 1 | 8 | 4
O=C(Nc1ccc2c(c1)Cc1ccccc1-2)c1ccc(Br)o1 | 0 | 3 | 10* | 1 | -1 | 4
Cc1ccccc1OC1(C)CCN(Cc2ccc(-c3ccccn3)cc2)C1 (stereo unspecified) | 3 | 9 | 15* | 1 | 4 | 8
O=C(N/N=C/c1ccccc1)c1ccc(OCc2ccccc2)cc1 | -7 | 0 | 12* | 2 | 3 | 4
CCc1nnc(NC(=O)CSc2ncnc3scc(-c4ccc(C)cc4)c23)s1 | -3 | 12 | 11* | 1 | 14* | 4
COc1ccc(-c2nc3ccccc3n2Cc2ccc(C)cc2)cc1 | -6 | 2 | -2 | 0 | / | /
COc1ccc(C(=O)NNC(=O)c2cc3cc([N+](=O)[O-])ccc3oc2=O)cc1OC | -4 | 7 | -3 | 0 | / | /
COc1ccc(NC(=O)COC(=O)c2ccc3c(c2)OCCO3)cc1OC | -5 | 14 | 17* | 0 | 9.0* | 3
CC1(C(=O)NS(=O)(=O)c2ccc(C#N)cc2)CCN1C(=O)c1cccc(F)c1 (stereo unspecified) | -2 | 8 | -2 | 0 | / | /
O=C(OCc1nc2scc(-c3ccccc3)c2c(=O)[nH]1)c1ccco1 | -3 | 8 | -5 | -1 | / | /
O=C(COC(=O)c1ccccc1Nc1ccccc1)NCc1ccccc1Cl | -3 | 12 | 16* | 0 | 10* | 4
CCCOc1ccc(CC(=O)NCC2(c3ccccc3)CCOCC2)cc1OC | -1 | 7 | 1 | 1 | / | /
Cc1ccc(CC2S/C(=N/c3ccccn3)NC2=O)cc1 (stereo unspecified) | 0 | -4 | 14* | 0 | 1 | 6
CC(=O)Nc1ccc(NC(=O)CSc2nc3c(=O)n(C)c(=O)n(C)c3n2C)cc1 | -3 | -2 | -1 | 0 | / | /
NC(Cc1ccccc1)c1csc(Nc2nncc3ccccc23)n1 (stereo unspecified) | -3 | 1 | 2 | 0 | / | /
COc1ccc(NC(=O)c2ccc(-c3ccccc3C(F)(F)F)o2)cc1 | -2 | 3 | 10* | 3 | 2 | 5
CCc1ccc(-c2ccc(C(=O)O)c(C)n2)cc1 | -1 | 17 | 3 | 2 | / | /
CCOc1cc(/C=C2/C(=N)N3C(=NC2=O)SN=C3S(=O)(=O)C(C)C)ccc1OC(=O)c1ccco1 | 2 | 6 | -2 | 2 | / | /
CC(C)C(NS(=O)(=O)c1ccccc1)C(=O)NC1CCCC1 (stereo unspecified) | -3 | 13 | -1 | 0 | / | /
O=C(COn1nnc2ccc(Cl)cc21)NC12CC3CC(CC(C3)C1)C2 | 1 | 6 | 13* | 1 | 4 | 12
O=C1CC(SC(=NCc2ccc3c(c2)OCO3)Nc2ccccc2)C(=O)N1c1ccccc1 (stereo unspecified) | -1 | 5 | 21* | 0 | 1 | 9
SMILES | bovine MsrA act | MC4R antagonist | MC4R ag barr | MsrA inh | MC4R barr ag | MOR DOR agonist
O=S1(=O)N[C@@H](Cc2ccccc2)COc2cccc(N3CCC[C@H]3CO)c21 | -2 | / | / | -1 | / | /
Cc1cc(N/N=C\c2ccccc2)nc(-c2ccccc2O)n1 | -11 | -2 | 20* | 1 | 2 | 6
O=C1c2cccc([N+](=O)[O-])c2C(=O)N1C1CCCCC1 | -4 | 17 | -2 | 1 | / | /
CCCc1cc(=O)oc2cc(C)cc(OCC(=O)NCc3cccnc3)c12 | -3 | 5 | -1 | -1 | / | /
Cc1cc(NS(=O)(=O)c2ccc(NC(=S)NC(=O)c3ccc(C(C)(C)C)cc3)cc2)no1 | -2 | 13 | -1 | -1 | / | /
N#Cc1ccsc1NC(=O)c1cccc([N+](=O)[O-])c1 | -1 | -2 | -2 | 0 | / | /
Nc1nonc1-n1nnc(C(=O)N/N=C/c2ccc(OCc3ccc(F)cc3)cc2)c1COc1ccccc1 | -1 | 20 | 19* | 2 | 8 | 3
O=C(Nc1ccc2c(c1)OCO2)N1CCN(c2ccc(F)cc2)CC1 | -10 | 8 | -1 | 0 | / | /
COc1ccc(-c2cc3nnc(-c4ccccc4)nc3s2)cc1 | -2 | 3 | 0 | 1 | / | /
O=C(Nc1ccc2c(c1)Cc1ccccc1-2)c1ccccc1F | -6 | 6 | 11* | 0 | 1 | 5
Cc1ccc2ncnc(NCCC(=O)O)c2c1 | -11 | -4 | -1 | 1 | / | /
COc1ccc(-c2csc3ncnc(Nc4ccc(O)cc4)c23)cc1 | -3 | 22 | 14* | 0 | 5 | 10
Cc1ccc(NC(=O)CNCc2ccccc2)cc1Br | -1 | 6 | 6 | 0 | / | /
CCOc1c(O)ccc(C2NC(=O)N(C)C(C)=C2C(=O)OC)c1[N+](=O)[O-] (stereo unspecified) | -5 | 8 | 1 | 1 | / | /
O=C(COC(=O)Cc1ccc(Cl)cc1)NCCc1ccccc1 | -10 | 0 | -1 | 1 | / | /
Cc1cc(NC(=O)CSc2cn(CCNC(=O)c3ccc(Cl)cc3)c3ccccc23)no1 | -2 | 7 | 0 | 0 | / | /
Clc1ccc(CSc2cnnc3ccccc23)cc1Cl | -1 | -9 | 13* | 1 | 3 | 3
COCC(=O)OC/C(O)=C(\C#N)c1nc2ccccc2[nH]1 | -3 | 10 | 0 | 1 | / | /
N#CCCCSc1nnc(Cc2ccc3c(c2)OCO3)o1 | 1 | 8 | 1 | 0 | / | /
C=CCOc1cccc(/C=C/c2nc3ccccc3c(=O)[nH]2)c1 | -5 | 3 | 24* | 0 | 0 | 4
Cc1ccccc1NC(=O)CC1c2ccccc2CC(C)(C)N1C (stereo unspecified) | -2 | 0 | -3 | -1 | / | /
Cc1ccc(OCC(=O)Nc2ccc3c4c(cccc24)CC3)c(C)c1 | -5 | -6 | 7 | 0 | / | /
COc1cc(O)c(CC=C(C)C)c(O)c1C(=O)CCc1ccc(O)cc1 | -4 | -4 | 36* | 1 | 32* | 6

Assay outcomes from PubChem BioAssay.
